The list is not random: actives were taken first. Their share in the collection is about 1.8%.
NPY Y2 blocker – NPY-Y2 receptor antagonists, primary screen, cell-based. inhibition, % at 2.7 µM. 0.99% of 140,000 active. NPY-Y2 expressing cells, antagonist mode. AID 793, 2007. Neuropeptide Y receptor type 2 (Homo sapiens), P49146;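 also: 0% = vehicle with agonist challenge and 100% = reference antagonist with challenge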
NPY1 pot ag – NPY-Y1 receptor potentiators or agonists, primary screen, cell-based; Neuropeptide Y receptor type 1 (Homo sapiens), P25929; NPY-Y1 expressing cells, potentiator/agonist activation; 0.37% of 220,000 active; activation, % at 3.6 µM; AID 1304, 2008; in the data active = activation above about 33%, passing the limit was not always enough;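 also: cells stimulated with NPY at EC10 then isoproterenol at EC100; 0% = low agonist plus stimulus and 100% = saturating agonist plus stimulus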
Target sequence (P25929 whole entry, looked up): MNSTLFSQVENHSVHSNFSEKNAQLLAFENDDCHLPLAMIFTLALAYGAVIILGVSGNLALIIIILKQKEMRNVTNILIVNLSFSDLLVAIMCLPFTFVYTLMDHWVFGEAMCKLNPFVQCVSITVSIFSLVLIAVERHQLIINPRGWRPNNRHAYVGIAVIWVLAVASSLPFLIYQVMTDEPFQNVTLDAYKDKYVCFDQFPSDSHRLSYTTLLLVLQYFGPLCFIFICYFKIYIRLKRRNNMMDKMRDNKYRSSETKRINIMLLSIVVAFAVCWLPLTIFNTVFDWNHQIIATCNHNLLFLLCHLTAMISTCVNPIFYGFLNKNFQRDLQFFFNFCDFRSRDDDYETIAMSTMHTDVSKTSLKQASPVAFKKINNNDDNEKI
NPY Y1 blocker – NPY-Y1 receptor antagonists, primary screen, cell-based. inhibition, % at 3.6 µM. HEK293-CNG Y1 cells, membrane potential fluorescence; NPY at EC95, then isoproterenol. AID 1040, 2008. 1% of 200,000 active. Neuropeptide Y receptor type 1 (Homo sapiens), P25929;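 active = inhibition above the campaign mean inhibition of all tested compounds plus 3 SD, cut at about 20% in these data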;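 also: 0% = DMSO wells given NPY plus isoproterenol and 100% = isoproterenol alone without NPY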
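material = HEK293 cells with Y1 receptor plus CNG channel | also added = NPY 25 nM then isoproterenol 1 µM plus Ro 20-1724 25 µM | schedule = dye 3 h, compound 60 min room temperature, stimulation 45 min | measured by = membrane potential fluorescence | benchmarks = high control isoproterenol alone, low control NPY with isoproterenol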
NPY-Y2 PAM-ag – NPY-Y2 potentiators or agonists, primary screen, cell-based. Neuropeptide Y receptor type 2 (Homo sapiens), P49146. cells expressing NPY-Y2, potentiator/agonist read-out. activation, % at 3.6 µM. 0.45% of 220,000 active. AID 1359, 2008; in the data active = activation above about 27%;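 also: cells stimulated with NPY near EC25 plus isoproterenol at EC100; 0% = vehicle plus submaximal agonist and 100% = vehicle plus saturating agonist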
NPY1 antag conf – NPY-Y1 receptor antagonists, retest of hits, confirmation, HEK293-CNG cells, membrane potential fluorescence, triplicate; shares compounds with NPY Y1 blocker; cAMP; NPY challenge against isoproterenol-raised cAMP; inhibition, % at 3.6 µM; 21% of 1,200 active; in the data active = inhibition above about 20%;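 also: 0% = vehicle with agonist plus stimulus and 100% = stimulus alone without agonist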
NPY-Y2 antag ct – NPY-Y2 receptor antagonists, selectivity check, confirmation, counter-screen for NPY-Y1 antagonist project, HEK293-CNG cells, membrane potential fluorescence, triplicate; shares compounds with NPY Y1 blocker; 28% of 1,200 active; AID 1255, 2008; antagonism; cells given NPY, then isoproterenol; inhibition, % at 3.6 µM;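 also: 0% = DMSO with agonist challenge and 100% = reference antagonist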
* hit, by the source's call; / = no result given. Rule as the data show it, unless noted: active = inhibition above about 17%; inactive = the rest.

SMILES	NPY Y2 blocker	NPY1 pot ag	NPY Y1 blocker	NPY-Y2 PAM-ag	NPY1 antag conf	NPY-Y2 antag ct
CCOC(=O)N1CCN(C(=O)c2ccc3c(=O)n(Cc4ccc(Cl)cc4)c(=S)[nH]c3c2)CC1	2	-49	7	-6	/	/
COC(=O)c1ccc(-n2cc(-c3ccc(OC)cc3)[nH]c2=S)cc1	1	-13	0	3	/	/
O=C(CCCc1c[nH]c2ccccc12)Nc1ccc2ccccc2c1	5	-5	5	5	/	/
CC1=CC(=C(C#N)C#N)C=C(C)N1CCN1CCNCC1	/	-8	-5	-2	/	/
O=C(Cn1ccc(C(F)(F)F)n1)N=Nc1c(O)[nH]c2ccccc12	/	-2	38*	-46	36*	40*
COc1ccccc1-n1cnc2cc(NCc3cccs3)ccc21	10	1	21*	-5	9	20*
Cc1cc(C)nc(NC(=O)C(c2ccccc2)c2ccccc2)n1	0	18	9	2	/	/
O=c1c2ccccc2nc(-c2ccc(Br)cc2)n1Cc1ccccc1	5	-86	24*	-33	21*	32*
COc1ccccc1OC(=O)c1cc(Cl)nc2ccccc12	0	-2	21*	3	14	17*
OC1CCCN(Cc2ccc3ccc4cccc5ccc2c3c45)C1 (stereo unspecified)	11	-35	25*	-18	10	17*
CC(C)c1ccc(NC(=O)COc2ccc(C3SCCS3)cc2)cc1	/	2	/	-25	/	/
Cc1ccc(NC(=O)C(c2ccccc2)C2CCCC2)cc1 (stereo unspecified)	5	-33	24*	2	7	5
CCn1cc(Br)c(C(=O)Nc2ccc(F)cc2F)n1	/	2	/	-12	/	/
Oc1ccc(Cc2ncc(C(F)(F)F)cc2Cl)cc1	/	-15	9	-4	/	/
CCOC(=O)c1sc(NC(=S)NC(=O)c2ccco2)nc1C	2	10	2	11	/	/
CNC(=O)c1ccc(Oc2ccc(C(=O)NC)cc2)cc1	1	10	-1	25	/	/
Cc1cc(C(C)(C)C)oc1C(=O)N(CC(=O)NC1CCCC1)c1c(C)cccc1C	10	12	10	-8	/	/
Cn1c(C(=O)N(Cc2ccccc2)Cc2cccs2)cc2sccc21	7	-25	21*	-18	6	5
N#CC1=C(Nc2ccccc2)SC=C(c2ccc(Cl)c(Cl)c2)N=C1N1CCOCC1	9	-26	25*	-2	8	14
CS(=O)(=O)N1CCN(Cc2ccc([N+](=O)[O-])cc2)CC1	/	-3	-1	-2	/	/
CC1CCN(CCCNC(=O)c2cn(C)c3ccc(S(=O)(=O)N4CCCC4)cc3c2=O)CC1	1	3	28*	0	-2	1
CCCCCCn1c2c(c(=N)c3c1CCC3)CCC2	3	-72	24*	4	29*	17
CCn1c(CNc2ccc(F)cc2)nnc1SCC(=O)OC1CCCCC1	3	15	0	-19	/	/
O=C(C1CCN(Cc2ccc(OCc3ccccc3)cc2)CC1)N1CCCC1	7	-12	8	6	/	/
CCc1cccc(CC)c1NC(=O)COC(=O)C1(C)CC1(Cl)Cl (stereo unspecified)	/	-4	29*	-7	11	18*
SMILES	NPY Y2 blocker	NPY1 pot ag	NPY Y1 blocker	NPY-Y2 PAM-ag	NPY1 antag conf	NPY-Y2 antag ct
Cc1cc2c(cc(C(=O)OCC(=O)NCc3ccco3)n2C)s1	8	-15	0	-2	/	/
Cc1cc(Br)c(NC(=O)c2ccccc2[N+](=O)[O-])cc1C	/	2	4	-17	/	/
Cc1cc(C(C)(C)C)oc1C(=O)N(CC(=O)NC1CCCC1)c1ccc(F)cc1	15	-4	27*	0	6	6
NC(=O)Cn1c(S(=O)(=O)Cc2ccccc2)nc2ccccc21	1	-4	3	8	/	/
COc1ccc(C(=O)NN(C)c2nc(-c3ccccc3)nnc2C(F)(F)F)cc1	5	2	5	-1	/	/
O=C1CCC(=O)N1c1ccccc1-c1ccccc1	-1	-3	-4	19	/	/
CN(C1CCCCC1)S(=O)(=O)Cc1ccccc1	-2	10	25*	0	4	2
CC1CCN(C(=O)CSc2nc3ccccc3c(=O)n2Cc2ccc3c(c2)OCO3)CC1	12	-43	21*	-20	4	6
COc1ccc(C(=O)NCCN2CCOCC2)c(OC)c1	/	3	0	8	/	/
Cc1cccc(NC(=O)c2cc(-c3ccccn3)nc3ccccc23)c1C	/	-122	39*	-59	25*	23*
Cn1nnc(NC(=O)CSc2nnnn2-c2ccc(F)cc2)n1	-1	1	6	-4	/	/
CCOC(=O)C1=C(N)Oc2c(oc(CO)cc2=O)C1c1ccc(F)c(F)c1 (stereo unspecified)	/	8	0	-5	/	/
COC(=O)c1[nH]c2ccccc2c1NC(=O)CN1CCN(C/C=C/c2ccccc2)CC1	5	-25	2	7	/	/
COc1ccc(Nc2ccc(C(=O)O)cc2[N+](=O)[O-])cc1	6	-21	22*	3	4	9
COc1cc(CNc2ccccc2Oc2cc(=O)n(C)c(=O)n2C)cc(OC)c1OC	13	-12	36*	-36	17	8
N=c1n(Cc2ccccc2Cl)c2ccccc2n1CC(O)c1ccco1 (stereo unspecified)	/	6	28*	-7	15	25*
CC(C)N1CCC(N2CCN(C3CCCC3)CC2CCO)CC1 (stereo unspecified)	/	3	-4	-5	/	/
CC(C)Nc1nc(NC(C)C)nc(SCCOC(=O)Nc2ccc(Cl)cc2Cl)n1	10	-44	21*	-10	13	12
Cc1c2c(nc3c(C(=O)NC4CCCCC4C)cnn13)CCCC2 (stereo unspecified)	8	-22	20*	-12	13	22*
Clc1ccc(-c2csc(Nc3ccccc3)[n+]2Cc2ccco2)c(Cl)c1	/	-6	32*	-10	23*	12
COC(=O)c1c(NC(=O)/C=C/C(=O)O)sc(C)c1-c1ccc(C)c(C)c1	1	-12	11	5	/	/
Cc1ccc(C(=O)c2cc([N+](=O)[O-])ccc2N2CCCCC2)cc1	16	-62	22*	-2	12	26*
O=C(CNS(=O)(=O)c1cccc(Cl)c1)Nc1ccc(-c2nc3ccccc3s2)cc1	-2	29	-7	-1	/	/
COc1ccc(C2N(c3ccc(Cl)cc3)N=C(C(C)=O)N(C)N2C(C)=O)cc1 (stereo unspecified)	/	16	29*	11	20*	9
CCN(c1cccc(C(F)(F)F)c1)S(=O)(=O)c1ccc2c(c1)CCN2C(=O)C1CC1	14	-50	24*	-8	14	13
CCOC(=O)N1CCN(C(=O)C2CCN(S(=O)(=O)c3cc(Cl)ccc3Cl)CC2)CC1	1	0	-4	12	/	/

Screening results deposited in PubChem BioAssay by The Scripps Research Institute Molecular Screening Center.
